Test results from ChEMBL document CHEMBL1156809, “Synthesis and anticonvulsant activities of (R)-N-(4'-substituted)benzyl 2-acetamido-3-methoxypropionamides” (J Med Chem, 2010).
Calls of active or inactive are those of the source. The calls are words filed in the database; no cut-off is given here.

Columns and labels:
Rattus norvegicus [1] = test: Anticonvulsant activity against subcutaneous metrazole-induced seizures in albino Sprague-Dawley rat at 300 mg/kg, ip after 4 hrs; format: functional, organism-based; parameters: dose 300 mg/kg
Rattus norvegicus [2] = test: Anticonvulsant activity against in ip dosed albino Sprague-Dawley rat hippocampal kindled seizure model assessed as decrease in seizures after 0.5 hrs; format: functional; conditions: Hippocampus
Method in brief: (§1)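 Rats were given compounds intraperitoneally in the rapid hippocampal kindling model under the NINDS ASP. Racine seizure score and after-discharge duration (sec) were recorded before and after dosing. Where determined, ED50 (mg/kg) is given with an interval.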

Rattus norvegicus [3] = test: Anticonvulsant activity against subcutaneous metrazole-induced seizures in albino Sprague-Dawley rat at 300 mg/kg, ip after 0.5 hrs; format: functional, organism-based; parameters: dose 300 mg/kg
Mus musculus [4] = test: Anticonvulsant activity against subcutaneous metrazole-induced seizures in albino CF1 mouse at 300 mg/kg, ip after 0.5 hrs; format: functional, organism-based; parameters: dose 300 mg/kg
Method in brief: (§2)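 Subcutaneous Metrazol seizure test under the NINDS ASP, using ip dosing to mice, typically at 300 mg/kg. Protection was assessed at 0.5 and 4 h.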

Mus musculus [5] = test: Anticonvulsant activity in ip dosed albino CF1 mouse seizure model assessed as protection against hind limb extension by MES test; format: functional; conditions: albino CF1, Hindlimb
Method in brief: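 Maximal electroshock seizure test run by the NINDS ASP (Stables and Kupferberg procedures). Compounds were given intraperitoneally to mice, and the ED50 for seizure protection is reported in mg/kg.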

Mus musculus [6] = test: Anticonvulsant activity against subcutaneous metrazole-induced seizures in albino CF1 mouse at 300 mg/kg, ip after 4 hrs; format: functional, organism-based; parameters: dose 300 mg/kg; method in brief: as §2
Rattus norvegicus [7] = test: Anticonvulsant activity in po dosed albino Sprague-Dawley rat seizure model assessed as protection against hind limb extension by MES test; format: functional; conditions: Hindlimb
Method in brief: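 MES seizure protection was tested in Sprague Dawley rats dosed orally, through the NINDS ASP. The ED50 is expressed in mg/kg.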

Mus musculus [8] = test: Protective index, ratio of TD50 for ip dosed albino CF1 mouse to ED50 for ip dosed albino CF1 mouse; format: functional
Method in brief: (§3)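 Protective index was calculated as TD50/ED50 for the same species and route: mouse ip (rotorod TD50, MES ED50) and rat po.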

[9] = Neurological toxicity in ip dosed albino CF1 mouse assessed as neurological impairment by rotarod test; format: organism-based; conditions: in vivo
Method in brief: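 Neurological impairment was measured with the rotorod test in mice dosed intraperitoneally. The median dose (TD50, mg/kg) was determined only for compounds with significant MES activity.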

[10] = Behavioral toxicity in po dosed albino Sprague-Dawley rat; format: organism-based; conditions: in vivo
Method in brief: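 Behavioral toxicity was recorded as observed effects in rats after oral administration, within the NINDS ASP screen.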

Rattus norvegicus [11] = test: Protective index, ratio of TD50 for po dosed albino Sprague-Dawley rat to ED50 for po dosed albino Sprague-Dawley rat; format: functional; method in brief: as §3
Rattus norvegicus [12] = test: Anticonvulsant activity against in ip dosed albino Sprague-Dawley rat hippocampal kindled seizure model assessed as after-discharge duration after 0.5 hrs; format: functional, Hippocampus; method in brief: as §1

Row | SMILES | Activity (Rattus norvegicus [1]) | ED50 (Rattus norvegicus [2]) [mg/kg] | Activity (Rattus norvegicus [3]) | Activity (Mus musculus [4]) | ED50 (Mus musculus [5]) [mg/kg] | Activity (Mus musculus [6]) | ED50 (Rattus norvegicus [7]) [mg/kg] | PI (Mus musculus [8]) | TD50 [9] [mg/kg] | TD50 [10] [mg/kg] | PI (Rattus norvegicus [11]) | Time (Rattus norvegicus [12]) [s]
1 | CCCC(CCC)C(=O)[O-].[Na+] [VALPROATE SODIUM] | inactive | 210 | inactive | inactive | 270 | inactive |  |  |  |  |  | 
2 | COC[C@@H](NC(C)=O)C(=O)NCc1ccc(C#N)cc1 | inactive |  | inactive | inactive | 150 | inactive | > 30 | >3.3 | > 500 | > 30 |  | 
3 | COC[C@@H](NC(C)=O)C(=O)NCc1ccc(OC(F)(F)F)cc1 | inactive |  | inactive | inactive | 3.6 | inactive | 1.7 | 3.6 | 13 | 63 | 37 | 
4 | COC[C@@H](NC(C)=O)C(=O)NCc1ccc(N=[N+]=[N-])cc1 | inactive | 6 | inactive | inactive | 8.4 | inactive |  |  |  | > 250 | >64 | 0
5 | COC[C@@H](NC(C)=O)C(=O)NCc1ccc(F)cc1 | inactive |  | inactive | inactive |  | inactive |  | 6.7 |  | 125 | >48 | 
6 | COC[C@@H](NC(C)=O)C(=O)NCc1ccc(Cl)cc1 | inactive |  | inactive | inactive | 5 | inactive | 1 | 5.6 | 28 | > 200 | >200 | 2
7 | COCCCc1ccc(CNC(=O)[C@@H](COC)NC(C)=O)cc1 | inactive |  | inactive | inactive | 20 | inactive |  | 3.1 | 62 | > 500 | >32 | 21
8 | COC[C@@H](NC(C)=O)C(=O)NCc1ccc(C)cc1 | inactive |  | inactive | inactive | 11 | inactive | 8.1 | 3 | 31 | > 500 | >62 | 
9 | COC[C@@H](NC(C)=O)C(=O)NCc1cccc(F)c1 | inactive |  | inactive | inactive |  | inactive |  | 6.7 |  | > 400 | >58 | 
10 | COC[C@@H](NC(C)=O)C(=O)NCc1ccc(Br)cc1 | inactive |  | inactive | inactive | 8.7 | inactive | 4.9 | 3.5 | 30 | 300 | 61 | 
11 | O=C1NC(=O)C(c2ccccc2)(c2ccccc2)N1 [PHENYTOIN] | inactive |  | inactive | inactive |  | inactive |  |  |  |  |  | 51
12 | COC[C@@H](NC(C)=O)C(=O)NCc1ccccc1 [LACOSAMIDE] | inactive |  | inactive | inactive |  | inactive |  | 6 |  | > 500 | >130 | 0
13 | C=Cc1ccc(CNC(=O)[C@@H](COC)NC(C)=O)cc1 | inactive |  | inactive | inactive | 3.5 | inactive | 7.6 | 4.6 | 16 |  | >20 | 0
14 | CCCc1ccc(CNC(=O)[C@@H](COC)NC(C)=O)cc1 | inactive |  | inactive | inactive | 8.5 | inactive | < 30 | 1.5 | 13 | > 30 |  | 
15 | COCC#Cc1ccc(CNC(=O)[C@@H](COC)NC(C)=O)cc1 | inactive |  | inactive | inactive | 10 | inactive | 18 | 1.5 | 15 | 100 | 5.5 | 
16 | COC[C@@H](NC(C)=O)C(=O)NCc1ccc(I)cc1 | inactive | 12 | inactive | inactive | 16 | inactive | 12 | 2.6 | 41 | > 500 | >43 | 0
17 | COCc1ccc(CNC(=O)[C@@H](COC)NC(C)=O)cc1 | inactive | 87 | inactive | inactive | 73 | inactive |  | 2.3 |  | > 500 | >11 | 12
